Series [1] in a line: Toxicity in athymic nude rat xenografted with human SW620 cells assessed as maximal body weight loss at 25 mg/kg/day, iv for 24 h following 4 days. Type of series: organism-based, SW-620. To be noted: in vivo, 96 h, time 4 day. The procedure, abridged:
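Male nude rats bearing SW620 xenografts received vehicle or AZD1152 at 25 mg/kg/d i.v. once daily for 4 consecutive days. Body weight was tracked, with maximal loss taken relative to vehicle-treated animals.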
On the technique in general: Xenograft models place foreign cells or tissue in a host animal.

Series [2] has as its system HL-60. Description: Antitumor activity against human HL-60 cells xenografted in immunodeficient athymic mouse assessed as inhibition of tumor growth at 45 mg/kg, iv administered twice daily for 5 days relative to control. It is filed as functional. Conditions: HL-60, 120 h, time 5 day.
Series [3] deals with HL-60. The experiment in a line: Antitumor activity against human HL-60 cells xenografted in immunodeficient athymic mouse assessed as inhibition of tumor growth at 75 mg/kg, ip administered twice daily for 13 days relative to control. Conditions: time 13.0 day. It is filed as functional, organism-based.

As to `CCN(CCCOc1ccc2c(Nc3cc(CC(=O)Nc4cccc(F)c4)n[nH]3)ncnc2c1)CCOP(=O)(O)O` [BARASERTIB], the Activity in series [1] is 5%.
`CCc1cccc(CC)c1NC(=O)N1Cc2[nH]nc(NC(=O)c3ccc(N4CCN(C)CC4)cc3)c2C1` [PHA-680632]: the inhibition in vivo at 45 mg/kg in the series on HL-60 [2] was 85%.
Consider `Cc1cc(Nc2cc(N3CCN(C)CC3)nc(Sc3ccc(NC(=O)C4CC4)cc3)n2)n[nH]1`, for which, in the series with HL-60 [3], the inhibition was found to be 98%.

As usually defined, the inhibition in vivo is the percentage by which the read-out fell short of the control. What is called inhibition is the relative decrease from the control value, in per cent.

The values above are taken from ChEMBL document CHEMBL5715941, “AZD1152, a selective inhibitor of Aurora B kinase, inhibits human tumor xenograft growth by inducing apoptosis” (Clin Cancer Res, 2007).
